Data on 13 compounds can be found in ChEMBL document CHEMBL1142303, “Imidazo[2,1-b]thiazole system: a scaffold endowing dihydropyridines with selective cardiodepressant activity” (J Med Chem, 2008).

The source made the active and inactive calls. The calls are words filed in the database; no cut-off is given here.

Test [1] is filed under the species Cavia porcellus. Description: Inotropic activity at L type calcium channel in guinea pig left atrium assessed as decrease in tension at 50 uM relative to control. Also on record: scale not given: the % may be the effect or the level left. It is filed as tissue-based. To be noted: Cardiac atrium.
For test [2], the species on record is Cavia porcellus. Description: Chronotropic activity at L type calcium channel in guinea pig right atrium assessed as decrease in spontaneous beating. The conditions noted are these: Cardiac atrium. In kind it is tissue-based. The procedure, abridged: (§1)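 Guinea-pig atria: left atrium driven at 1 Hz for inotropy, spontaneously beating right atrium for chronotropy. Increasing cumulative doses, readout is percent decrease. EC50 (inotropic) and EC30 (chronotropic) by Litchfield–Wilcoxon probit analysis on log concentration–response curves, n = 6–7. Not calculated when the maximum effect was below 50%.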

For test [3], the species on record is Cavia porcellus. Description: Chronotropic activity at L type calcium channel in guinea pig right atrium assessed as decrease in spontaneous beating at 5 uM relative to control. In kind it is tissue-based. Set-up: scale not given: the % may be the effect or the level left. The conditions noted are these: Cardiac atrium.
The nature of test [4]: Inotropic activity at L type calcium channel in guinea pig left atrium assessed as decrease in tension. In kind it is tissue-based. To be noted: Cavia porcellus, Cardiac atrium. An outline of the steps: as §1
For test [5], the species on record is Cavia porcellus. Description: Activity at L type calcium channel in K+ depolarized guinea pig aortic strip assessed as inhibition of calcium induced contraction at 100 uM. It is filed as tissue-based. Set-up: scale not given: the % may be the effect or the level left. To be noted: Aorta. An outline of the steps:
(§2)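 Guinea-pig aortic strips depolarized with 80 mM K+. Drugs added cumulatively. Readout is percent inhibition of calcium-induced contraction, n = 5–6. Control versus treated values tested at each concentration by Student's t-test, P < 0.05.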

For test [6], the species on record is Cavia porcellus. Description: Activity at L type calcium channel in K+ depolarized guinea pig aortic strip assessed as inhibition of calcium induced contraction at 50 uM. Also on record: scale not given: the % may be the effect or the level left. In kind it is tissue-based. The conditions noted are these: Aorta. An outline of the steps: as §2
Test [7] is filed under the species Cavia porcellus. Description: Chronotropic activity at L type calcium channel in guinea pig right atrium assessed as decrease in spontaneous beating at 10 uM relative to control. Also on record: scale not given: the % may be the effect or the level left. It is filed as tissue-based. The conditions noted are these: Cardiac atrium.
For test [8], the species on record is Cavia porcellus. Description: Inotropic activity at L type calcium channel in guinea pig left atrium assessed as decrease in tension at 1 uM relative to control. In kind it is tissue-based. Set-up: scale not given: the % may be the effect or the level left. To be noted: Cardiac atrium.
For test [9], the species on record is Cavia porcellus. Description: Inotropic activity at L type calcium channel in guinea pig left atrium assessed as decrease in tension at 10 uM relative to control. In kind it is tissue-based. The conditions noted are these: Cardiac atrium. Set-up: scale not given: the % may be the effect or the level left.
For test [10], the species on record is Cavia porcellus. Description: Chronotropic activity at L type calcium channel in guinea pig right atrium assessed as decrease in spontaneous beating at 100 uM relative to control. In kind it is tissue-based. Set-up: scale not given: the % may be the effect or the level left. To be noted: Cardiac atrium.
Test [11] in a line: Activity at L type calcium channel in K+ depolarized guinea pig longitudinal smooth muscle assessed as inhibition of calcium induced contraction. Set-up: species or system Cavia porcellus.
The species entered for test [12] is Cavia porcellus. Description: Activity at L type calcium channel in K+ depolarized guinea pig longitudinal smooth muscle assessed as inhibition of calcium induced contraction at 100 uM. Also on record: scale not given: the % may be the effect or the level left.
The species entered for test [13] is Cavia porcellus. Description: Activity at L type calcium channel in K+ depolarized guinea pig aortic strip assessed as inhibition of calcium induced contraction at 10 uM. In kind it is tissue-based. The conditions noted are these: Aorta. Set-up: scale not given: the % may be the effect or the level left. The procedure, abridged: as §2
Test [14] is filed under the species Cavia porcellus. Description: Activity at L type calcium channel in K+ depolarized guinea pig longitudinal smooth muscle assessed as inhibition of calcium induced contraction at 10 uM. Set-up: scale not given: the % may be the effect or the level left.
Test [15] is filed under the species Cavia porcellus. Description: Inotropic activity at L type calcium channel in guinea pig left atrium assessed as decrease in tension at 5 uM relative to control. It is filed as tissue-based. Also on record: scale not given: the % may be the effect or the level left. To be noted: Cardiac atrium.
Test [16] is described as follows: Displacement of (+)-[5-methyl-3H][…] from L type calcium channel in guinea pig heart ventricles. Set-up: species or system Cavia porcellus. The procedure, abridged:
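Guinea-pig ventricular membranes incubated with 0.5 nM (+)-[5-methyl-3H]PN200-110 and test compounds at 0.1–50 µM in a competitive radioligand assay. Ki and IC50 reported as mean ± S.E.M. Student's t-test, significance P < 0.001.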

For test [17], the species on record is Cavia porcellus. Description: Activity at L type calcium channel in K+ depolarized guinea pig longitudinal smooth muscle assessed as inhibition of calcium induced contraction at 1 uM. Set-up: scale not given: the % may be the effect or the level left.
A further test relates to HEK293. Description: Displacement of (+)-[5-methyl-3H][…] from L type calcium channel Cav1.2b in rabbit expressed in HEK293 cells. In kind it is cell-based. To be noted: Oryctolagus cuniculus. An outline of the steps:
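Intact HEK-293 cells transfected with rabbit Cav1.2a (α1C-a) or Cav1.2b (α1C-b) plasmid, labelled with (+)-[5-methyl-3H]PN200-110. Nonspecific binding about 10–20% of total. IC50 is mean ± S.E.M. of three independent experiments.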

One may read the EC30 as the concentration needed for an effect of 30%. As usually defined, the EC50 is the concentration giving half of the maximal effect. As to `COC(=O)C1=C(C)NC(C)=C(C(=O)OC)C1c1c(-c2cccc(OC(F)(F)F)c2)nc2sccn12`, the Activity stood at 86% in the test listed under Cavia porcellus [1], 69% in the test listed under Cavia porcellus [3] and 26% in the test filed under Cavia porcellus [5]. In the test filed under Cavia porcellus [2], the EC30 is 1180 nM. Also, the EC50 in test [4] came to 830 nM.
For `COC(=O)C1=C(C)NC(C)=C(C(=O)OC)C1c1c(Cl)nc2scc(C)n12`, the Activity in the test listed under Cavia porcellus [6] is 47%; in the test listed under Cavia porcellus [7] it was 39%; in the test listed under Cavia porcellus [8] it was 79%. Also, the EC50 in [4] stood at 103 nM.
For `COC(=O)C1=C(C)NC(C)=C(C(=O)OC)C1c1c(Cl)nc2sc(Cl)cn12`, the Activity in the test filed under Cavia porcellus [1] came to 77%; in the test listed under Cavia porcellus [6], 34%; in the test listed under Cavia porcellus [7], 37%. Besides, the EC50 in test [4] was found to be 180 nM.
Consider `COC(=O)C1=C(C)NC(C)=C(C(=O)OC)C1c1c(-c2cccc(C(F)(F)F)c2)nc2sccn12`, for which the Activity in the test filed under Cavia porcellus [1] worked out at 89%; in the test listed under Cavia porcellus [6] it was 27%; in the test listed under Cavia porcellus [7], 78%. Also, the EC30 in the test listed under Cavia porcellus [2] came to 1900 nM. Also, in test [4], the EC50 stood at 310 nM.
The IC50 is the concentration at which inhibition is half-maximal. For the compound `COC(=O)C1=C(C)NC(C)=C(C(=O)OC)C1c1c(-c2c(OC)ccc(OC)c2[N+](=O)[O-])nc2sccn12`, the Activity in the test filed under Cavia porcellus [9] came to 71%; in the test filed under Cavia porcellus [10], 12%; in the test filed under Cavia porcellus [5], 17%; in the test filed under Cavia porcellus [12] it was 86%. The EC50 in test [4] is 360 nM. Besides, the IC50 in test [11] is 11000 nM.
In the case of `COC(=O)C1=C(C)NC(C)=C(C(=O)OC)C1c1c(-c2ccc(OC)cc2OC)nc2sccn12`, the Activity in the test filed under Cavia porcellus [1] was 71%; in the test filed under Cavia porcellus [7] it was 55%; in the test listed under Cavia porcellus [5], 42%. For the same compound, the EC30 in the test filed under Cavia porcellus [2] is 5880 nM. Moreover, the EC50 in test [4] was determined as 1240 nM.
Take `COC(=O)C1=C(C)NC(C)=C(C(=O)OC)C1c1c(-c2cc(OC)c([N+](=O)[O-])cc2OC)nc2sc(Cl)cn12`: the Activity was 58% in the test filed under Cavia porcellus [9], 90% in the test listed under Cavia porcellus [3] and 19% in the test filed under Cavia porcellus [13]. The EC30 in the test listed under Cavia porcellus [2] worked out at 310 nM. For the same compound, the concentration giving a half-maximal response (EC50) in [4] came to 360 nM.
For the compound `COC(=O)C1=C(C)NC(C)=C(C(=O)OC)C1c1c(-c2cc(OC)ccc2OC)nc2sccn12`, the Activity in the test listed under Cavia porcellus [1] came out at 92%; in the test listed under Cavia porcellus [7] it was 31%; in the test filed under Cavia porcellus [5] it was 24%; in the test listed under Cavia porcellus [14], 51%. The EC50 in test [4] was 440 nM. The IC50 in test [11] amounted to 12400 nM.
Consider `COC(=O)C1=C(C)NC(C)=C(C(=O)OC)C1c1c(-c2c(OC)ccc(OC)c2[N+](=O)[O-])nc2sc(Cl)cn12`, for which the Activity in the test listed under Cavia porcellus [10] was found to be 64%; in the test filed under Cavia porcellus [5], 32%; in the test listed under Cavia porcellus [8] it was 42%. Further, in the test filed under Cavia porcellus [2], the EC30 is 11200 nM.
On to `COC(=O)C1=C(C)NC(C)=C(C(=O)OC)C1c1c(-c2cc(OC)c([N+](=O)[O-])cc2OC)nc2sc(C)cn12`, for which the Activity came out at 75% in the test filed under Cavia porcellus [15], 87% in the test listed under Cavia porcellus [7], 32% in the test listed under Cavia porcellus [5] and 94% in the test filed under Cavia porcellus [17]. In the test filed under Cavia porcellus [2], the EC30 is 2110 nM. Also, in test [4], the EC50 was found to be 26 nM. Further, in [16], the “Log Ki” value is listed as below -5. Besides, the outcome with HEK293 was inactive. Moreover, the half-inhibitory concentration (IC50) in test [11] worked out at 240 nM.
As to `COC(=O)C1=C(C)NC(C)=C(C(=O)OC)C1c1c(C)nc2sc(Cl)cn12`, the Activity in the test filed under Cavia porcellus [1] was 63%; in the test filed under Cavia porcellus [6], 24%; in the test filed under Cavia porcellus [7] it was 30%. The EC50 in test [4] was 130 nM.
For the compound `COC(=O)C1=C(C)NC(C)=C(C(=O)OC)C1c1c(Cl)nc2sc(C)c(C)n12`, the figures for the Activity in the test listed under Cavia porcellus [15], in the test listed under Cavia porcellus [3] and in the test filed under Cavia porcellus [13] were 73%, 29% and 29%, respectively. Also, the EC50 in [4] was 81 nM.
Consider `COC(=O)C1=C(C)NC(C)=C(C(=O)OC)C1c1c(-c2cc(OC)c(OC)c(OC)c2)nc2sccn12`, for which the Activity turned out to be 25% in the test listed under Cavia porcellus [3], 44% in the test filed under Cavia porcellus [5], 64% in the test listed under Cavia porcellus [17] and 42% in the test listed under Cavia porcellus [8]. The IC50 in [11] is 550 nM.
